Data: ChEMBL document CHEMBL5653620, “Activating the Wnt/β-Catenin Pathway for the Treatment of Melanoma--Application of LY2090314, a Novel Selective Inhibitor of Glycogen Synthase Kinase-3” (PLoS One, 2015)
Calls of active or inactive are those of the source. No cut-off for these calls is given here.

How the values were obtained:
[1] = target: Glycogen synthase kinase-3 (Homo sapiens) (UniProt P49840+P49841); experiment: Inhibition of GSK3 in human A-375 cells harbouring TCF/LEF luciferase reporter gene assessed as increase in wnt signaling incubated for 5 hrs by Bright-Glo luciferase assay; type: cell-based
Procedure, shortened: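 A375 cells carried a lentiviral TCF/LEF-responsive luciferase reporter, selected with puromycin 1 μg/ml for 3 days. Cells were seeded at 10,000 per well and moved to 2% FBS medium. Agents were given at 0.5 nmol/L–1 μmol/L for 5 h, and luciferase was read with Bright-Glo substrate.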

CHL-1 = experiment: Antiproliferative activity against human CHL-1 cells assessed as reduction in cell viability incubated for 72 hrs by CellTitre-Glo assay; type: functional, cell-based; conditions: CHL-1, 72 h
Procedure, shortened: (§1)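 Cells seeded at 2,000 per well and left to adhere overnight. After 24 h, medium was switched to growth medium with 2% FBS. Test agent was added at 0.5 nmol/L to 10 μmol/L for 72 h. Viability was read by CellTiter-Glo luminescence. IC50 came from nonlinear regression sigmoidal dose-response fits.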

A-375 [2] = experiment: Antiproliferative activity against human A-375 cells harboring BRAF V600E mutation assessed as reduction in cell viability incubated for 72 hrs by CellTitre-Glo assay; type: functional, cell-based; conditions: A-375, 72 h; procedure, shortened: as §1
[3] = Antiproliferative activity against human MEXF462 cells harboring BRAF V600E mutation assessed as reduction in cell viability incubated for 72 hrs by CellTitre-Glo assay; type: functional, cell-based; conditions: MEXF462, 72 h; procedure, shortened: as §1
M14 [4] = experiment: Antiproliferative activity against human M14 cells harboring BRAF V600E mutation assessed as reduction in cell viability incubated for 72 hrs by CellTitre-Glo assay; type: functional, cell-based; conditions: M14, 72 h; procedure, shortened: as §1
[5] = Antiproliferative activity against human MEL1102 cells harboring NRAS Q61K mutation assessed as reduction in cell viability incubated for 72 hrs by CellTitre-Glo assay; type: functional, cell-based; conditions: MEL1102, 72 h; procedure, shortened: as §1
SK-MEL-28 = experiment: Antiproliferative activity against human SK-MEL-28 cells harboring BRAF V600E mutation assessed as reduction in cell viability incubated for 72 hrs by CellTitre-Glo assay; type: functional, cell-based; conditions: SK-MEL-28, 72 h; procedure, shortened: as §1
SK-MEL-2 = experiment: Antiproliferative activity against human SK-MEL-2 cells harboring NRAS Q61R mutation assessed as reduction in cell viability incubated for 72 hrs by CellTitre-Glo assay; type: functional, cell-based; conditions: SK-MEL-2, 72 h; procedure, shortened: as §1
A2058 = experiment: Antiproliferative activity against human A2058 cells harboring BRAF V600E/PTEN null mutation assessed as reduction in cell viability incubated for 72 hrs by CellTitre-Glo assay; type: functional, cell-based; conditions: A2058, 72 h; procedure, shortened: as §1
[6] = Antiproliferative activity against human MEXF1792 cells harboring NRAS G13D mutation assessed as reduction in cell viability incubated for 72 hrs by CellTitre-Glo assay; type: functional, cell-based; conditions: MEXF1792, 72 h; procedure, shortened: as §1
[7] = Antiproliferative activity against human MEXF276 cells harboring BRAF V600E mutation assessed as reduction in cell viability incubated for 72 hrs by CellTitre-Glo assay; type: functional, cell-based; conditions: MEXF276, 72 h; procedure, shortened: as §1
[8] = Antiproliferative activity against human MEXF1341 cells harboring NRAS Q61 mutation assessed as reduction in cell viability incubated for 72 hrs by CellTitre-Glo assay; type: functional, cell-based; conditions: MEXF1341, 72 h; procedure, shortened: as §1
M14 [9] = experiment: Antiproliferative activity against human M14 cells transfected with beta-catenin shRNA assessed as reduction in cell viability incubated for 72 hrs by CellTitre-Glo assay; type: functional, cell-based
Procedure, shortened: (§2)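 A375 or M14 cells were transduced with lentiviral shRNA particles (target or control) at MOI 2 with polybrene 8 μg/ml. Puromycin selection at 2 μg/ml began 48 h later, and knockdown was checked by immunoblot. Cells were seeded at 2,000 per well in 2% FBS medium, exposed to agents for 72 h, and read by CellTiter-Glo.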

A-375 [10] = experiment: Antiproliferative activity against human A-375 cells transfected with beta-catenin shRNA assessed as reduction in cell viability incubated for 72 hrs by CellTitre-Glo assay; type: functional, cell-based; procedure, shortened: as §2
A-375 [11] = experiment: Antiproliferative activity against human A-375 cells transfected with Axin1 shRNA assessed as reduction in cell viability incubated for 72 hrs by CellTitre-Glo assay; type: functional, cell-based; procedure, shortened: as §2
M14 [12] = experiment: Antiproliferative activity against human M14 cells transfected with Axin1 shRNA assessed as reduction in cell viability incubated for 72 hrs by CellTitre-Glo assay; type: functional, cell-based; procedure, shortened: as §2
A-375 [13] = experiment: Antiproliferative activity against human vemurafenib-resistant A-375 cells harboring BRAF V600E mutation assessed as reduction in cell viability incubated for 72 hrs by CellTitre-Glo assay; type: functional, cell-based; conditions: A-375, 72 h
Procedure, shortened: (§3)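 Resistant A375 or M14 lines were derived by growth in vemurafenib over 3 months. Cells were seeded at 2,000 per well and allowed to adhere overnight, then moved to 2% FBS growth medium. Agents were added at 0.5 nmol/L–10 μmol/L for 72 h. Viability was read by CellTiter-Glo, and IC50 was taken from sigmoidal nonlinear regression.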

M14 [14] = experiment: Antiproliferative activity against human vemurafenib-resistant M14 cells harboring BRAF V600E mutation assessed as reduction in cell viability incubated for 72 hrs by CellTitre-Glo assay; type: functional, cell-based; conditions: M14, 72 h; procedure, shortened: as §3

Sequence of Glycogen synthase kinase-3 (Homo sapiens) (P49840 whole entry, looked up): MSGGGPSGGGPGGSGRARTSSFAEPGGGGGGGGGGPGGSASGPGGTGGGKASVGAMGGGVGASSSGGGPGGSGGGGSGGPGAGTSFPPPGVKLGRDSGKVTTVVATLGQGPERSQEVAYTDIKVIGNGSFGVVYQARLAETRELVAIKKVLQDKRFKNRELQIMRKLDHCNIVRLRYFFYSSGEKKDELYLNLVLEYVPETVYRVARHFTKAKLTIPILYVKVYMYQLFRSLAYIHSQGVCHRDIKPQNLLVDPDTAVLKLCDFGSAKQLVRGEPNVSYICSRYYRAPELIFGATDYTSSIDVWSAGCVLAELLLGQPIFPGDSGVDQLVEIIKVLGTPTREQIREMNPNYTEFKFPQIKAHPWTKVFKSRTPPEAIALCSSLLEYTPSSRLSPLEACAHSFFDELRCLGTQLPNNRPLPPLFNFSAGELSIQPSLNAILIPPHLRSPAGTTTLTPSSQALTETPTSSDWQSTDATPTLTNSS
Sequence of Glycogen synthase kinase-3 (Homo sapiens) (P49841 whole entry, looked up): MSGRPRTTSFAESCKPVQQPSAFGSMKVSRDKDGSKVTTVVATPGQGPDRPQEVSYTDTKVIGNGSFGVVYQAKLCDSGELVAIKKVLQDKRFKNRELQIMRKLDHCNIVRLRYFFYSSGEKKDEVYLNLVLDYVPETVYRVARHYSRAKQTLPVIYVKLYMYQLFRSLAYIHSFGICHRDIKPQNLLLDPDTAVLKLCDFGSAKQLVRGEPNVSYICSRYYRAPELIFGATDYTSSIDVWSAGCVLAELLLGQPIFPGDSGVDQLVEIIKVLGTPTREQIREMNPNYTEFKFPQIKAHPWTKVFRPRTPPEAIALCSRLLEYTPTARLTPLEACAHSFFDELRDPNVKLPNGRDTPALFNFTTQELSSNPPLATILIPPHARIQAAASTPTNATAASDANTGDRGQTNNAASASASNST

Row | IC50 (A-375 [13]) [nM] | Compound | inhibition [1] | IC50 (CHL-1) [nM] | IC50 (A-375 [2]) [nM] | IC50 [3] [nM] | IC50 (M14 [4]) [nM] | IC50 [5] [nM] | IC50 (SK-MEL-28) [nM] | IC50 (SK-MEL-2) [nM] | IC50 (A2058) [nM] | IC50 [6] [nM] | IC50 [7] [nM] | IC50 [8] [nM] | Activity (M14 [9]) | Activity (A-375 [10]) | Activity (A-375 [11]) | Activity (M14 [12]) | IC50 (M14 [14]) [nM]
1 | – | Nc1nc2ccc(OC(F)(F)F)cc2s1 | Active | – | – | – | – | – | – | – | – | – | – | – | – | – | – | – | –
2 | – | CC(=O)O/N=C1/C(=C2/C(=O)Nc3cc(Br)ccc32)Nc2ccccc21 [6-BROMOINDIRUBIN-3'-ACETOXIME] | Active | 1460 | 914 | 605 | 646 | 750 | > 5000 | 942 | 361 | 4940 | 954 | 1150 | – | – | – | – | –
3 | 5480 | CCCS(=O)(=O)Nc1ccc(F)c(C(=O)c2c[nH]c3ncc(-c4ccc(Cl)cc4)cc23)c1F [VEMURAFENIB] | – | > 10000 | 102 | – | 88 | 1260 | – | > 10000 | – | – | – | – | Active | Active | Active | Active | 3860
